Measured values reported in ChEMBL document CHEMBL4007461, “Synthesis, Antiviral Potency, in Vitro ADMET, and X-ray Structure of Potent CD4 Mimics as Entry Inhibitors That Target the Phe43 Cavity of HIV-1 gp120” (J Med Chem, 2017).
pIC50: −log10 of the molar value. ≈ marks a conversion by molar mass, not a printed value. Calls of active or inactive are those of the source. The rule behind the calls is not given here.

Tests used:
[1] = Inhibition of HIV1 reverse transcriptase by colorimetric assay; design: species or system Human immunodeficiency virus 1
Procedure, shortened: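 HIV-1 reverse transcriptase activity measured with a commercial colorimetric reverse transcriptase kit, following the maker's instructions.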

[2] = Inhibition of HIV1 HXB2 gp120-mediated cell to cell fusion using human MAGI-CCR5 cells as indicator cells and Env/Tat-expressing HL2/3 cells as effector cells preincubated with MAGI-CCR5 cells for 1 hr followed by HL2/3 cells addition by beta-galactosidase reporter gene assay; details: Human immunodeficiency virus 1, HXB2
[3] = Aqueous solubility of the compound at 1 to 100 uM in PBS at pH 7.4 after 2 hrs by turbidimetric analysis; format: physicochemical
Procedure, shortened: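 DMSO stocks diluted 1:100 into phosphate-buffered saline pH 7.4, giving 1, 3, 10, 30 and 100 µM final in 1% DMSO. Seven replicate wells per concentration, incubated 2 h at 37 °C, absorbance read at 620 nm. Solubility taken as the concentration giving absorbance above the 1% DMSO vehicle.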

[4] = Inhibition of CYP1A in human liver microsomes using ethoxyresorufin as substrate after 5 mins in presence of NADPH by LC-MS/MS analysis
[5] = Apparent permeability from apical to basolateral side in human Caco2 cells at 10 uM at pH 7.4 by LC-MS/MS analysis; format: ADME, cell-based; details: Caco-2, pH 7.4
Procedure, shortened: (§1)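 Caco-2 cells, passage 40-60, seeded on Transwell inserts at 1 x 10^5 cells/cm2 and grown 20 days in DMEM. Monolayers equilibrated 40 min in HBSS. Donor: compound at 10 µM final, 1% DMSO, in HBSS pH 7.4 with lucifer yellow as integrity marker. Sampled at 120 min, A-B and B-A, in duplicate, by LC-MS/MS. Papp = (dQ/dt)/(C0 × A); efflux ratio = Papp(B-A)/Papp(A-B).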

[6] = Apparent permeability from basolateral to apical side in human Caco2 cells at 10 uM at pH 7.4 by LC-MS/MS analysis; format: ADME, cell-based; details: Caco-2, pH 7.4; procedure, shortened: as §1
[7] = Unbound fraction in human plasma at 5 uM by LC-MS/MS based equilibrium dialysis; format: ADME, cell-free
[8] = target: Voltage-gated inwardly rectifying potassium channel KCNH2 (Homo sapiens, UniProt Q12809); assay: Inhibition of human ERG expressed in CHO cells by patch clamp electrophysiology assay; format: cell-based
Cytochrome P450 2C19 = Cytochrome P450 2C19 (Homo sapiens, UniProt P33261); assay: Inhibition of CYP2C19 in human liver microsomes using mephenytoin as substrate after 60 mins in presence of NADPH by LC-MS/MS analysis; format: ADME
[9] = test system: Human immunodeficiency virus 1; assay: Antiviral activity against ENV pseudotyped CCR5-tropic HIV1 subtype C 225925-2, clone 22; format: functional; details: Human immunodeficiency virus 1, subtype C 225925-2, clone 22
Procedure, shortened: (§2)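 Env-pseudotyped viruses made by co-transfecting HEK293T cells with an Env-deleted pSG3 backbone (8 µg) and an Env-expression plasmid (8 µg). Supernatants were harvested 2 days after transfection, filtered, titered and stored at −80 °C. They were used for single-cycle infection, and IC50 was taken from percent inhibition.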

[10] = Metabolic stability in human liver microsomes assessed as compound remaining at 45 mins in presence of NADPH by LC-MS/MS analysis; format: ADME, microsome; details: read-out: Stability
[11] = (§3) Cytotoxicity against human MT2 cells incubated for 4 days by XTT assay; format: cell-based; details: MT2 cells
Procedure, shortened: (§4)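 Run alongside the MT-2 multicycle infection assay. Compound at graded concentrations mixed with an equal volume of MT-2 cells (10^5 cells/ml). Medium replaced next day and culture continued four days.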

[12] = Intrinsic clearance in human liver microsomes assessed per mg protein in presence of NADPH by LC-MS/MS analysis; format: ADME, microsome; details: read-out: CLH
Cytochrome P450 3A4 = Cytochrome P450 3A4 (Homo sapiens, UniProt P08684); assay: Inhibition of CYP3A4 in human liver microsomes using midazolam as substrate after 5 mins in presence of NADPH by LC-MS/MS analysis; format: ADME
Cytochrome P450 2C9 = Cytochrome P450 2C9 (Homo sapiens, UniProt P11712); assay: Inhibition of CYP2C9 in human liver microsomes using tolbutamide as substrate after 60 mins in presence of NADPH by LC-MS/MS analysis; format: ADME
[13] = test system: Human immunodeficiency virus 1; assay: Antiviral activity against ENV pseudotyped CCR5-tropic HIV1 subtype D QA013.70I.ENV.M12; format: functional; details: Human immunodeficiency virus 1, subtype D QA013.70I.ENV.M12; procedure, shortened: as §2
[14] = test system: Human immunodeficiency virus 1; assay: Antiviral activity against ENV pseudotyped CCR5-tropic HIV1 subtype D QD435.100M.ENV.B5; format: functional; details: Human immunodeficiency virus 1, subtype D QD435.100M.ENV.B5; procedure, shortened: as §2
[15] = (§5) Cytotoxicity against human TZM-bl cells incubated for 3 days by XTT assay; format: cell-based; details: TZM-bl cells
Procedure, shortened: (§6)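 TZM-bl cells, 1 x 10^4/well, cultured overnight at 37 °C. Compounds added at graded concentrations for three days.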

Cytochrome P450 2D6 = Cytochrome P450 2D6 (Homo sapiens, UniProt P10635); assay: Inhibition of CYP2D6 in human liver microsomes using dextromethorphan as substrate after 5 mins in presence of NADPH by LC-MS/MS analysis; format: ADME
[16] = test system: Human immunodeficiency virus 1; assay: Antiviral activity against HIV1 HXB2 pseudovirus infected in human TZM-bl cells assessed as inhibition of viral entry treated 2 to 4 hrs post infection measured after 48 hrs by luciferase reporter gene assay; format: functional, cell-based
Procedure, shortened: (§7)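 TZM-bl cells, 1 x 10^4/well, cultured overnight at 37 °C, then infected with HXB2 Env pseudovirus. Plates spun 30 min at 2090 g at 4 °C, then held 90 min at 37 °C. Unbound virus washed off with PBS and fresh medium added. Compounds given at 10-15 times their IC50 at set times after infection. Cells lysed at 48 h and luciferase read. Two independent experiments, each in triplicate.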

[17] = test system: Human immunodeficiency virus 1; assay: Antiviral activity against HIV1 HXB2 pseudovirus infected in human TZM-bl cells assessed as inhibition of viral entry treated 1 hr post infection measured after 48 hrs by luciferase reporter gene assay; format: functional, cell-based; procedure, shortened: as §7
[18] = test system: Human immunodeficiency virus 1; assay: Antiviral activity against HIV1 HXB2 pseudovirus infected in human TZM-bl cells assessed as inhibition of viral entry treated 8 hrs post infection measured after 48 hrs by luciferase reporter gene assay; format: functional, cell-based; procedure, shortened: as §7
MT2 = assay: as §3; format: cell-based; details: mt2, 96 h, 96 h; procedure, shortened: as §4
[19] = test system: Human immunodeficiency virus 1; assay: Antiviral activity against X4 tropic HIV1 HXB2 infected in human TZM-bl cells pretreated with virus for 30 mins followed by 3 days incubation with cells by luciferase reporter gene based single cycle infection assay; format: functional, cell-based
Procedure, shortened: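 TZM-bl cells (1 x 10^4/well) were cultured overnight at 37 °C. HXB2-Env pseudovirus was preincubated 30 min with graded compound concentrations, then added to the cells for 3 days. Cells were washed and lysed, and luciferase was read. IC50 came from percent inhibition.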

TZM = assay: as §5; format: cell-based; details: tzm, 72 h; procedure, shortened: as §6
[20] = test system: Human immunodeficiency virus 1; assay: Antiviral activity against HIV1 3B infected in human MT2 cells assessed as inhibition of p24 antigen production pretreated with virus for 30 mins followed by 4 days incubation with cells by sandwich ELISA based multicycle infection assay; format: functional, cell-based
Procedure, shortened: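 MT-2 cells were infected with HIV-1 IIIB at 100 TCID50 and preincubated 30 min with graded compound concentrations. Medium was replaced next day. Supernatants were collected 4 days post-infection, lysed with equal volume 5% Triton X-100, and p24 was measured by sandwich ELISA. IC50 came from percent inhibition of p24.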

Chain of Cytochrome P450 2C19 (P33261 whole entry): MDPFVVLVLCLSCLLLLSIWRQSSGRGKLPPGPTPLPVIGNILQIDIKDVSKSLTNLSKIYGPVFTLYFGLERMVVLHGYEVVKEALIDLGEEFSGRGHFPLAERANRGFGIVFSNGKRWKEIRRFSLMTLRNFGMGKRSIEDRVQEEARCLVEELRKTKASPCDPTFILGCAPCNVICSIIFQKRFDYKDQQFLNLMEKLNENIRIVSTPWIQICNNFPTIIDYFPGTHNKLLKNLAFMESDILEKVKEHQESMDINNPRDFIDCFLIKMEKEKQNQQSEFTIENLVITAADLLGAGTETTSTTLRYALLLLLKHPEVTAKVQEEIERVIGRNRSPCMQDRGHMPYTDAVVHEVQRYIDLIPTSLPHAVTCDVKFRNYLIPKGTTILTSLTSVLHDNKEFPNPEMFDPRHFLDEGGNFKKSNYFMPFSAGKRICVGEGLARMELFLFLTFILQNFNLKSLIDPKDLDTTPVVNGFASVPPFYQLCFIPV
Chain of Cytochrome P450 2C9 (P11712 whole entry): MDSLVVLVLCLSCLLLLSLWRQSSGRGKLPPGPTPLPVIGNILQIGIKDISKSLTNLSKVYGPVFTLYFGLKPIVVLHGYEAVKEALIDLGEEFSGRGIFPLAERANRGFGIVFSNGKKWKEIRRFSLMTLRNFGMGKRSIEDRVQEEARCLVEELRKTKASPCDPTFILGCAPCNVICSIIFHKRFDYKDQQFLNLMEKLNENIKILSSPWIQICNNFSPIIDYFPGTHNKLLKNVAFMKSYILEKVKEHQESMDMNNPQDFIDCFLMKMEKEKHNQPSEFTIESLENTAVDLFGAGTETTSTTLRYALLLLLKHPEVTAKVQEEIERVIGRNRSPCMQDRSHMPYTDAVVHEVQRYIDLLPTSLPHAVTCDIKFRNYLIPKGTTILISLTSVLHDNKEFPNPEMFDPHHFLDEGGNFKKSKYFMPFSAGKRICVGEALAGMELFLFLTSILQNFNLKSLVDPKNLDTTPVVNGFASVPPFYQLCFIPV
Chain of Voltage-gated inwardly rectifying potassium channel KCNH2 (Q12809 whole entry): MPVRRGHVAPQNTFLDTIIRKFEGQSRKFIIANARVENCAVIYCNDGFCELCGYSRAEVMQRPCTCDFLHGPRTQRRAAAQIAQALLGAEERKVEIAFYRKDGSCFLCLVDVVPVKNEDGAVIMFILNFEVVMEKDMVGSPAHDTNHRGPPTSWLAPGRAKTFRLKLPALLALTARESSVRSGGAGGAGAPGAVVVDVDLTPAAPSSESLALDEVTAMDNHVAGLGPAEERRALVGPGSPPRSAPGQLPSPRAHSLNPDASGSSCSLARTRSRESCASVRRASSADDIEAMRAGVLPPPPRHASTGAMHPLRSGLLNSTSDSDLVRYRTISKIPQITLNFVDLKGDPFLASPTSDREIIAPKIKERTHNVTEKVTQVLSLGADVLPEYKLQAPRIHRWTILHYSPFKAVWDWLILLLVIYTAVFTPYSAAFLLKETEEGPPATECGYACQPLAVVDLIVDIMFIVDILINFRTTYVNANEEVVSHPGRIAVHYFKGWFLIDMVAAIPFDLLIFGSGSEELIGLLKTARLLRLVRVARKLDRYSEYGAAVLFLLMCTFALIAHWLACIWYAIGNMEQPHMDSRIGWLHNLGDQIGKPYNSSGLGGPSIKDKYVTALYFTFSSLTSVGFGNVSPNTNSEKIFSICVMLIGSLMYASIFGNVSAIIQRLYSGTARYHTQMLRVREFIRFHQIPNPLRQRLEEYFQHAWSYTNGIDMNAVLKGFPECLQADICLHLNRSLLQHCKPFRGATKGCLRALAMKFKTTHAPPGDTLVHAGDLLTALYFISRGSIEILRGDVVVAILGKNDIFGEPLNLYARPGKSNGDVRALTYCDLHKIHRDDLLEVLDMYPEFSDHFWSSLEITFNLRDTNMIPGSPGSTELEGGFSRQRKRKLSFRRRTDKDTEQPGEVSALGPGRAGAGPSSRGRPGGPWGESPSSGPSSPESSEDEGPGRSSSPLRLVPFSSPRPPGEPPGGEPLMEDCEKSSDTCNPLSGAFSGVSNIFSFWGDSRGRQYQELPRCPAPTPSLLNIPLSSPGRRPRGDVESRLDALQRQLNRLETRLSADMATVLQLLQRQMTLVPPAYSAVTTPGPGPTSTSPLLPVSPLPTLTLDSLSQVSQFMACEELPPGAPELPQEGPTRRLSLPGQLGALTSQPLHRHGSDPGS
Chain of Cytochrome P450 2D6 (P10635 whole entry): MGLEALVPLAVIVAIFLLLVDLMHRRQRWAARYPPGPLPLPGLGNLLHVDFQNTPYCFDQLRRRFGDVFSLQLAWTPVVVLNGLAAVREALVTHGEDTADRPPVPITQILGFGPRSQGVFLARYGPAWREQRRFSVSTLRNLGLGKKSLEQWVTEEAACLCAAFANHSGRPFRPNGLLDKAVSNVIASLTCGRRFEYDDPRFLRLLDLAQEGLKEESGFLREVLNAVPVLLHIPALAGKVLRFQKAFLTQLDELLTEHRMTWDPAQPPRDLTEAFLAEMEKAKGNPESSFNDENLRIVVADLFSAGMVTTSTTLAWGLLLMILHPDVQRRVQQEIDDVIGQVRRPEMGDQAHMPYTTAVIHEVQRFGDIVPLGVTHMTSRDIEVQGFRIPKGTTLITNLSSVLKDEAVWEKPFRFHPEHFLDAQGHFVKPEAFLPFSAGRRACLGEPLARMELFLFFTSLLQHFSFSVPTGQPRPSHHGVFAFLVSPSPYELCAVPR
Chain of Cytochrome P450 3A4 (P08684 whole entry): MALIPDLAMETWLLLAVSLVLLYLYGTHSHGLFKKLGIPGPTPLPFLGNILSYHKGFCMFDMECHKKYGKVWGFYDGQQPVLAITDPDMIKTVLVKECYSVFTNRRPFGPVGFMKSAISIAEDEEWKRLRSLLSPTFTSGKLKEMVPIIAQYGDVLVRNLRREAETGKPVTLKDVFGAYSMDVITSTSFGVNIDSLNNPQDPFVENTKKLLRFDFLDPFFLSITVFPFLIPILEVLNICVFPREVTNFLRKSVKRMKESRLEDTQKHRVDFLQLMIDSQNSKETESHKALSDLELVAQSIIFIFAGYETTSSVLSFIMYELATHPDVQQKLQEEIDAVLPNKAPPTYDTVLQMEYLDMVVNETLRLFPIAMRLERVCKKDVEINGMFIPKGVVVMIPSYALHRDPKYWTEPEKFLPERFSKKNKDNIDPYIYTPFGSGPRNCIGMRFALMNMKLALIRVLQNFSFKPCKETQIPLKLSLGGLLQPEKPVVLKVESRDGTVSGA

Row | SMILES | CC50 (MT2) [µM] | pIC50 [19] | CC50 (TZM) [µM] | pIC50 [20] | further results
1 | CC1(C)CC(NC(=O)C(=O)Nc2ccc(Cl)cc2)CC(C)(C)N1 | – | – | – | – | pIC50 [1]: < 3.52; pIC50 [2]: 5.54
2 | COc1cnc(-n2cnc(C)n2)c2[nH]cc(C(=O)C(=O)N3CCN(C(=O)c4ccccc4)CC3)c12 | – | – | – | – | solubility kinetic at 2 h [3]: > 100 µM; pIC50 [4]: < 4.60; Papp A→B at 10 µM [5]: 7.62 ×10⁻⁶ cm/s; Papp B→A at 10 µM [6]: 37.4 ×10⁻⁶ cm/s
3 | Cc1nc(C(NC(=O)c2ccc(-c3ccc(Cl)cc3)[nH]2)C2CCCCN2)sc1CO (stereo not given) | – | – | – | – | solubility kinetic at 2 h [3]: 65 µM (≈ 28.9 µg/mL); pIC50 [4]: < 4.60; pIC50 [1]: 4.33; fraction unbound at 5 µM [7]: 0.114; IC50 [8]: 3.8 µM; pIC50 (Cytochrome P450 2C19): < 4.60; Papp A→B at 10 µM [5]: 2.31 ×10⁻⁶ cm/s; pIC50 [9]: 5.96; remaining at […] [10]: 84%; CC50 at 96 h [11]: 24.8 µM; microsomal CLint [12]: < 10 µL/min/mg; pIC50 (Cytochrome P450 3A4): < 4.60; pIC50 (Cytochrome P450 2C9): < 4.60; pIC50 [13]: 6.10; Papp B→A at 10 µM [6]: 31.3 ×10⁻⁶ cm/s; pIC50 [14]: 5.85; CC50 at 72 h [15]: 23.6 µM; pIC50 [2]: 5.21; pIC50 (Cytochrome P450 2D6): < 4.60
4 | COc1ccnc2[nH]cc(C(=O)C(=O)N3CCN(C(=O)c4ccccc4)C[C@H]3C)c12 | – | – | – | – | inhibition [16]: inactive; inhibition [17]: Active
5 | Cc1nnc(C(=O)NC(C)(C)c2nc(C(=O)NCc3ccc(F)cc3)c(O)c(=O)n2C)o1 | – | – | – | – | inhibition [18]: inactive
6 | c1cc(CN2CCCNCCNCCCNCC2)ccc1CN1CCCNCCNCCCNCC1 | – | – | – | – | inhibition [16]: inactive; inhibition [17]: Active
7 | Cc1cc(-c2ccc(Cl)cc2)[nH]c1C(=O)NC(CN)c1nc(C)c(CO)s1 (stereo in doubt; 27B) | 24.9 | 5.66 | 27.2 | 5.39 | –
8 | Cc1cc(C(=O)NC(CN)c2nc(C)c(CO)s2)[nH]c1-c1ccc(Cl)cc1 (stereo in doubt; 28A) | 18 | – | 22.2 | – | pIC50 ([19]; Human immunodeficiency virus 1, HXB2, TZM-bl): 5.44; pIC50 ([20]; Human immunodeficiency virus 1, 3B, MT2): 5.28
9 | CNCC(NC(=O)c1ccc(-c2ccc(C)c(F)c2)[nH]1)c1nc(C)c(CO)s1 (stereo in doubt; 43B) | 30.6 | 5.80 | 34.2 | 6.02 | –
10 | Cc1nc(C(CCN)NC(=O)c2ccc(-c3ccc(F)c(Cl)c3)[nH]2)sc1CO (stereo in doubt; 62B) | 24.9 | 5.10 | 24.5 | 5.03 | –
11 | Cc1cc(-c2ccc(C(=O)NC(CCN)c3nc(C)c(CO)s3)[nH]2)ccc1F (stereo in doubt; 63B) | 34.7 | 5.11 | 38.2 | 5.52 | –
12 | CNCCC(NC(=O)c1ccc(-c2ccc(F)c(Cl)c2)[nH]1)c1nc(C)c(CO)s1 (stereo in doubt; 65B) | 24.2 | 5.34 | 22.3 | 5.24 | –
13 | CNCCC(NC(=O)c1ccc(-c2ccc(F)c(C)c2)[nH]1)c1nc(C)c(CO)s1 (stereo in doubt; 66B) | 25.3 | 5.31 | 36.4 | 5.30 | –
14 | Cc1nc(C(CCN(C)C)NC(=O)c2ccc(-c3ccc(F)c(Cl)c3)[nH]2)sc1CO (stereo in doubt; 68B) | 22 | 5.74 | 22 | 5.36 | –
15 | Cc1cc(-c2ccc(C(=O)NC(CCN(C)C)c3nc(C)c(CO)s3)[nH]2)ccc1F (stereo in doubt; 69B) | 23.5 | 5.32 | 23.5 | 5.54 | –
16 | NCC(NC(=O)c1ccc(-c2ccc(Cl)cc2)[nH]1)c1ncc(CO)s1 (stereo in doubt; 81B) | 34.5 | 6.12 | 37.1 | 5.74 | –
17 | NCC(NC(=O)c1ccc(-c2ccc(Cl)c(F)c2)[nH]1)c1ncc(CO)s1 (stereo in doubt; 82B) | 36 | 6.24 | 33 | 5.92 | –
18 | CNCC(NC(=O)c1ccc(-c2ccc(Cl)c(F)c2)[nH]1)c1ncc(CO)s1 (stereo in doubt; 86B) | 18.3 | 6.02 | 17.3 | 5.40 | –
19 | CNCC(NC(=O)c1ccc(-c2ccc(C)c(F)c2)[nH]1)c1ncc(CO)s1 (stereo in doubt; 87B) | 28.3 | 6.00 | 27.4 | 6.00 | –
20 | CNCC(NC(=O)c1ccc(-c2cc(F)c(Cl)c(F)c2)[nH]1)c1ncc(CO)s1 (stereo in doubt; 88B) | 11.9 | 6.38 | 13.9 | – | –
